Tests used:
[1] = target: T1, Kappa-type opioid receptor (Homo sapiens, UniProt P41145); assay: Binding affinity for […] [3H]diprenorphine against human Opioid receptor kappa expressed in chinese hamster ovary cells (CHO cells); type: cell-based
Summary of the method: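 Competitive displacement of [3H]diprenorphine binding to membranes from CHO cells stably transfected with human KOR; compounds were first screened at a single concentration.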

[2] = target: T1, Kappa-type opioid receptor; assay: Concentration required to enhance [35S]GTP-gamma-S, binding to human Opioid receptor kappa expressed in CHO cells; type: functional, cell-based
Summary of the method: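 [35S]GTPγS binding to membranes of CHO cells stably expressing human KOR; EC50 for agonist-stimulated enhancement of binding; means of at least three independent experiments run in duplicate.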

[3] = target: T1, Kappa-type opioid receptor; assay: Percent maximal response in enhanced [35S]GTP-gamma-S, binding to human Opioid receptor kappa expressed in CHO cells relative to U50,488H; type: functional, cell-based
Summary of the method: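 Agonist stimulation of [35S]GTPγS binding to membranes of CHO-hKOR cells; efficacy is maximal response expressed as % of that of U50,488H; means of at least three independent experiments run in duplicate.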

T1 sequence (P41145 whole entry): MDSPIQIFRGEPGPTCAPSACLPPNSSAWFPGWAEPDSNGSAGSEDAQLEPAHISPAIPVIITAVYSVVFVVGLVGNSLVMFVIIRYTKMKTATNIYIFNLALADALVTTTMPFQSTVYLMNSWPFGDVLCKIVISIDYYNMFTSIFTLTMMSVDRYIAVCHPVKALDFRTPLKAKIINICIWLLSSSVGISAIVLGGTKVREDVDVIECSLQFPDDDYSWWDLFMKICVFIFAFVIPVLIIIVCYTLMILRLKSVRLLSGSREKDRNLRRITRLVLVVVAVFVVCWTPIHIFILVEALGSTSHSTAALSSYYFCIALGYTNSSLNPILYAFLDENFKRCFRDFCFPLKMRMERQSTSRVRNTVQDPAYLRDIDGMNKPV

CCCCCCCCOC(=O)[C@@H]1C[C@H](OC(C)=O)C(=O)[C@H]2[C@@]1(C)CC[C@H]1C(=O)O[C@H](c3ccoc3)C[C@]21C
Ki [1]: > 1 µM

CC(=O)O[C@H]1C[C@@H](C(=O)NC(CO)C(=O)OCc2ccccc2)[C@]2(C)CC[C@H]3C(=O)O[C@H](c4ccoc4)C[C@]3(C)[C@H]2C1=O (some centres undefined)
Ki [1]: > 1 µM

C=CCOC(=O)[C@@H]1C[C@H](OC(C)=O)C(=O)[C@H]2[C@@]1(C)CC[C@H]1C(=O)O[C@H](c3ccoc3)C[C@]21C
Ki [1]: > 1 µM

CC(=O)O[C@H]1C[C@@H](C(=O)O)[C@]2(C)CC[C@H]3C(=O)O[C@H](c4ccoc4)C[C@]3(C)[C@H]2C1=O
Ki [1]: > 1 µM

CC(=O)O[C@H]1C[C@@H](C(=O)NCC(=O)OCc2ccccc2)[C@]2(C)CC[C@@H]3C(=O)O[C@H](c4ccoc4)C[C@]3(C)[C@H]2C1=O
Ki [1]: > 1 µM

CCCOC(=O)[C@@H]1C[C@H](OC(C)=O)C(=O)[C@H]2[C@@]1(C)CC[C@H]1C(=O)O[C@H](c3ccoc3)C[C@]21C
Ki [1]: > 1 µM

C#CCCOC(=O)[C@@H]1C[C@H](OC(C)=O)C(=O)[C@H]2[C@@]1(C)CC[C@H]1C(=O)O[C@H](c3ccoc3)C[C@]21C
Ki [1]: > 1 µM

C#CCCCOC(=O)[C@@H]1C[C@H](OC(C)=O)C(=O)[C@@H]2[C@@]3(C)C[C@@H](c4ccoc4)OC(=O)[C@H]3CC[C@]21C
Ki [1]: > 1 µM

CC(=O)O[C@H]1C[C@@H](C(=O)NCCc2ccccc2)[C@]2(C)CC[C@H]3C(=O)O[C@H](c4ccoc4)C[C@]3(C)[C@H]2C1=O
Ki [1]: > 1 µM

CC(=O)O[C@H]1C[C@@H](C(=O)NN2CCC(C)CC2)[C@]2(C)CC[C@H]3C(=O)O[C@H](c4ccoc4)C[C@]3(C)[C@H]2C1=O
Ki [1]: > 1 µM

CCOC(=O)[C@@H]1C[C@H](OC(C)=O)C(=O)[C@H]2[C@@]1(C)CC[C@H]1C(=O)O[C@H](c3ccoc3)C[C@]21C
Ki [1]: 0.0285 µM | EC50 [2]: 0.0944 µM | Efficacy [3]: 110%

CC(=O)O[C@H]1C[C@@H](C(=O)NCCO)[C@]2(C)CC[C@H]3C(=O)O[C@H](c4ccoc4)C[C@]3(C)[C@H]2C1=O
Ki [1]: > 1 µM

COCOC(=O)[C@@H]1C[C@H](OC(C)=O)C(=O)[C@@H]2[C@@]3(C)C[C@@H](c4ccoc4)OC(=O)[C@H]3CC[C@]21C
Ki [1]: 0.11 µM | EC50 [2]: 0.191 µM | Efficacy [3]: 102%

CC(=O)O[C@H]1C[C@@H](C(=O)N2CCCC2C(=O)OCc2ccccc2)[C@]2(C)CC[C@@H]3C(=O)O[C@H](c4ccoc4)C[C@]3(C)[C@H]2C1=O (some centres undefined)
Ki [1]: > 1 µM

CC(=O)O[C@H]1C[C@@H](C(=O)O)[C@]2(C)CC[C@@H]3C(=O)O[C@H](c4ccoc4)C[C@]3(C)[C@H]2C1=O
Ki [1]: 0.0486 µM | EC50 [2]: 0.0741 µM | Efficacy [3]: 94%

CC(=O)O[C@H]1C[C@@H](C(=O)NC(C)C(=O)OCc2ccccc2)[C@]2(C)CC[C@H]3C(=O)O[C@H](c4ccoc4)C[C@]3(C)[C@H]2C1=O (some centres undefined)
Ki [1]: 0.0269 µM | EC50 [2]: 0.0467 µM | Efficacy [3]: 95%

CCCCOC(=O)[C@@H]1C[C@H](OC(C)=O)C(=O)[C@H]2[C@@]1(C)CC[C@H]1C(=O)O[C@H](c3ccoc3)C[C@]21C
Ki [1]: > 1 µM

CC(=O)O[C@H]1C[C@@H](C(=O)NC2CC2)[C@]2(C)CC[C@H]3C(=O)O[C@H](c4ccoc4)C[C@]3(C)[C@H]2C1=O
Ki [1]: > 1 µM

CC(=O)O[C@H]1C[C@@H](C(=O)OCc2ccccc2)[C@]2(C)CC[C@H]3C(=O)O[C@H](c4ccoc4)C[C@]3(C)[C@H]2C1=O
Ki [1]: > 1 µM

CC(=O)O[C@H]1C[C@@H](C(=O)NN2CCOCC2)[C@]2(C)CC[C@H]3C(=O)O[C@H](c4ccoc4)C[C@]3(C)[C@H]2C1=O
Ki [1]: > 1 µM

CC(=O)O[C@H]1C[C@@H](C(=O)NC(Cc2c[nH]cn2)C(=O)OCc2ccccc2)[C@]2(C)CC[C@H]3C(=O)O[C@H](c4ccoc4)C[C@]3(C)[C@H]2C1=O (some centres undefined)
Ki [1]: > 1 µM

CC(=O)O[C@H]1C[C@@H](C(=O)NCC(=O)OCc2ccccc2)[C@]2(C)CC[C@H]3C(=O)O[C@H](c4ccoc4)C[C@]3(C)[C@H]2C1=O
Ki [1]: 0.47 µM | EC50 [2]: 0.227 µM | Efficacy [3]: 105%

CC(=O)O[C@H]1C[C@@H](C(=O)NCCC#N)[C@]2(C)CC[C@H]3C(=O)O[C@H](c4ccoc4)C[C@]3(C)[C@H]2C1=O
Ki [1]: > 1 µM

CC(=O)O[C@H]1C[C@@H](C(=O)NC2CC2)[C@]2(C)CC[C@@H]3C(=O)O[C@H](c4ccoc4)C[C@]3(C)[C@H]2C1=O
Ki [1]: 0.475 µM | EC50 [2]: 0.84 µM | Efficacy [3]: 95%

CCOC(=O)[C@@H]1C[C@H](OC(C)=O)C(=O)[C@@H]2[C@@]3(C)C[C@@H](c4ccoc4)OC(=O)[C@H]3CC[C@]21C
Ki [1]: > 1 µM

CC(=O)O[C@H]1C[C@@H](C(=O)NC(C)C(=O)OCc2ccccc2)[C@]2(C)CC[C@@H]3C(=O)O[C@H](c4ccoc4)C[C@]3(C)[C@H]2C1=O (some centres undefined)
Ki [1]: > 1 µM

C#CCCCOC(=O)[C@@H]1C[C@H](OC(C)=O)C(=O)[C@H]2[C@@]1(C)CC[C@H]1C(=O)O[C@H](c3ccoc3)C[C@]21C
Ki [1]: 0.201 µM | EC50 [2]: 0.224 µM | Efficacy [3]: 104%

COCOC(=O)[C@@H]1C[C@H](OC(C)=O)C(=O)[C@H]2[C@@]1(C)CC[C@H]1C(=O)O[C@H](c3ccoc3)C[C@]21C
Ki [1]: 0.0996 µM | EC50 [2]: 0.0582 µM | Efficacy [3]: 105%

CCCCCOC(=O)[C@@H]1C[C@H](OC(C)=O)C(=O)[C@H]2[C@@]1(C)CC[C@H]1C(=O)O[C@H](c3ccoc3)C[C@]21C
Ki [1]: > 1 µM

CC(=O)O[C@H]1C[C@@H](C(=O)N2CCCC2C(=O)OCc2ccccc2)[C@]2(C)CC[C@H]3C(=O)O[C@H](c4ccoc4)C[C@]3(C)[C@H]2C1=O (some centres undefined)
Ki [1]: 0.21 µM | EC50 [2]: 0.348 µM | Efficacy [3]: 100%

CC(=O)O[C@H]1C[C@@H](C(=O)NCc2ccccc2)[C@]2(C)CC[C@H]3C(=O)O[C@H](c4ccoc4)C[C@]3(C)[C@H]2C1=O
Ki [1]: > 1 µM
